This note sets out measurements from the RNAGym collection of RNA variant scans (doi:10.1002/anie.201605470).

First the molecules themselves.
B1: Osa-1-4 twister ribozyme (parent)
chain: CCGCCUAACACUGCCAAUGCCGGUCCCAAGCCCGGAUAAAAGUGGAGGGGGCGG

In the data set the parent is B1. Put plainly: self-cleavage, relative activity (ratio to wild type); higher = more cleavage; co-transcriptional. The method in brief: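 For each read, cleavage status was taken from whether upstream sequence was present. The reads came from an Oryza sativa twister ribozyme of 54 nucleotides, whose DNA template was synthesised with 97 % wild-type base and 1 % of each other base at the 48 positions downstream of the cleavage site. The template was transcribed in vitro at 37 °C for 2 h with co-transcriptional self-cleavage, and the RNA was reverse-transcribed using a template-switching oligonucleotide, PCR-amplified and deep-sequenced. Relative activity is the fraction cleaved normalised to wild type.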
Consider CCGCCUAAGACUGCCAAUGCCGGUUCCAAGCCCGGAUAAAAGUGGAGGGGGCGG [C25U C9G], for which the self-cleavage was 0.18.
With CCGCCUAAAACUGCCAAUGCCGGUUCCAAGCCCGGAUAAAAGUGGAGGGGGCGG [C25U C9A] the figure was 0.23; with CCGCCUAACACUGCCAAUGCCGGUUCCAAGCCCGGAUAAAAGUGGAGGGGGCGA [C25U G54A], 0.34; with CCGCCUAACACUGCCAAUGCCGGUGCCAAGCCCGGAAAAAAGUGGAGGGGGCGG [C25G U37A], 0.12.
On to CCGCCUAACACUGCCAAUGCCGGUGCCAAGCCCGGAGAAAAGUGGAGGGGGCGG [C25G U37G], for which the self-cleavage stood at 0.13.
For the variant CCGCCUAACACUGCCAAUGCCGGUGCCAAGCCCGGACAAAAGUGGAGGGGGCGG [C25G U37C], the self-cleavage is 0.12.
Take CCGCCUAACACUGCCAAUGCCGGUUCCAAGCCCAGAUAAAAGUGGAGGGGGCGG [C25U G34A]: the self-cleavage turned out to be 0.85.
In the case of CCGCCUAACACUGCCAAUGCCGGUUCCAAGCCCCGAUAAAAGUGGAGGGGGCGG [C25U G34C], the self-cleavage amounted to 0.5.
As to CCGCCUAACACUGCCAAUGCCGGUUCCAAGCCCUGAUAAAAGUGGAGGGGGCGG [C25U G34U], the self-cleavage amounted to 0.77.
For CCGCCUAACACUGCCAAUGCCGGUUCCAAGCCCGCAUAAAAGUGGAGGGGGCGG [C25U G35C], the self-cleavage is 0.09.
Consider CCGCCUAACACUGCCAAUGCCGGUUCCAAGCCCGAAUAAAAGUGGAGGGGGCGG [C25U G35A], for which the self-cleavage worked out at 0.87.
As for CCGCCUAACACUGCCAAUGCCGGUUCCAAGCCCGUAUAAAAGUGGAGGGGGCGG [C25U G35U], the self-cleavage came to 0.72.
As for CCGCCUAACACUGCCAAUGCCGGUUCCAAGUCCGGAUAAAAGUGGAGGGGGCGG [C25U C31U], the self-cleavage turned out to be 0.13.
With CCGCCUAACACUGCCAAUGCCGGUUCCAAGACCGGAUAAAAGUGGAGGGGGCGG [C25U C31A] the figure was 0.04; with CCGCCUAACACUGCCAAUGCCGGUUCCAAGGCCGGAUAAAAGUGGAGGGGGCGG [C25U C31G], 0.31; with CCGCCUAACACUGCCAAUGCCGGUUCCAAGCCCGGAUAAAAGUGGAGGGUGCGG [C25U G50U], 0.52.
On to CCGCCUAACACUGCCAAUGCCGGUUCCAAGCCCGGAUAAAAGUGGAGGGCGCGG [C25U G50C], for which the self-cleavage stood at 0.23.
For CCGCCUAACACUGCCAAUGCCGGUUCCAAGCCCGGAUAAAAGUGGAGGGAGCGG [C25U G50A], the self-cleavage was found to be 0.87.
With CCGCCUAACACUGCCAAUGCCGGUUGCAAGCCCGGAUAAAAGUGGAGGGGGCGG [C25U C26G] the figure was 0.08; with CCGCCUAACACUGCCAAUGCCGGUUUCAAGCCCGGAUAAAAGUGGAGGGGGCGG [C25U C26U], 0.21; with CCGCCUAACACUGCCAAUGCCGGUUACAAGCCCGGAUAAAAGUGGAGGGGGCGG [C25U C26A], 0.04.
Turning to CCGCCUAACACUGCCAAUGCCGGUUCCAAGCCCGGAUAAAAGUGGAGGGGGCGG [C25U], the self-cleavage was 0.93.
Take CCGCCUAACACUGCCAAUGCCGGUUCCAAGCCCGGAUAAAAGUGGACGGGGCGG [C25U G47C]: the self-cleavage is 0.06.
In the case of CCGCCUAACACUGCCAAUGCCGGUUCCAAGCCCGGAUAAAAGUGGAUGGGGCGG [C25U G47U], the self-cleavage came out at 0.07.
Consider CCGCCUAACACUGCCAAUGCCGGUUCCAAGCCCGGAUAAAAGUGGAAGGGGCGG [C25U G47A], for which the self-cleavage is 0.09.
Turning to CCGCCUAACACUGCCAAUGCCGGUUCCAAGCCCGGAUAAAAGUGGAGGGGGCUG [C25U G53U], the self-cleavage is 0.11.
With CCGCCUAACACUGCCAAUGCCGGUUCCAAGCCCGGAUAAAAGUGGAGGGGGCAG [C25U G53A] the figure was 0.25.
Turning to CCGCCUAACACUGCCAAUGCCGGUUCCAAGCCCGGAUAAAAGUGGAGGGGGCCG [C25U G53C], the self-cleavage is 0.06.
For the variant CCGCCUAACACUGCCAAUGCCGGUUCGAAGCCCGGAUAAAAGUGGAGGGGGCGG [C25U C27G], the self-cleavage is 0.06.
Under CCGCCUAACACUGCCAAUGCCGGUUCUAAGCCCGGAUAAAAGUGGAGGGGGCGG [C25U C27U] stands 0.17; under CCGCCUAACACUGCCAAUGCCGGUUCAAAGCCCGGAUAAAAGUGGAGGGGGCGG [C25U C27A], 0.06; under CCGCCUAACACUGCCAAUGCCGCUUCCAAGCCCGGAUAAAAGUGGAGGGGGCGG [C25U G23C], 0.06.
Take CCGCCUAACACUGCCAAUGCCGUUUCCAAGCCCGGAUAAAAGUGGAGGGGGCGG [C25U G23U]: the self-cleavage worked out at 0.05.
Under CCGCCUAACACUGCCAAUGCCGAUUCCAAGCCCGGAUAAAAGUGGAGGGGGCGG [C25U G23A] stands 0.11; under CCGCCUAACACUGCCAAUGCCGGUUCCAAUCCCGGAUAAAAGUGGAGGGGGCGG [C25U G30U], 0.05.
For CCGCCUAACACUGCCAAUGCCGGUUCCAAACCCGGAUAAAAGUGGAGGGGGCGG [C25U G30A], the self-cleavage came to 0.03.
With CCGCCUAACACUGCCAAUGCCGGUUCCAACCCCGGAUAAAAGUGGAGGGGGCGG [C25U G30C] the figure was 0.03; with CCGCCUAACACUGCCAAUGCCGGUUCCAAGCCCGGAUAAAACUGGAGGGGGCGG [C25U G42C], 0.11.
As to CCGCCUAACACUGCCAAUGCCGGUUCCAAGCCCGGAUAAAAUUGGAGGGGGCGG [C25U G42U], the self-cleavage is 0.05.
For the variant CCGCCUAACACUGCCAAUGCCGGUUCCAAGCCCGGAUAAAAAUGGAGGGGGCGG [C25U G42A], the self-cleavage was 0.22.
As to CCGCCUAACACUGCCAAUGCCGGUUCCAAGCCCGGAUAAAAGUGGAGGUGGCGG [C25U G49U], the self-cleavage was determined as 0.71.
With CCGCCUAACACUGCCAAUGCCGGUUCCAAGCCCGGAUAAAAGUGGAGGCGGCGG [C25U G49C], the self-cleavage was determined as 0.06.
Under CCGCCUAACACUGCCAAUGCCGGUUCCAAGCCCGGAUAAAAGUGGAGGAGGCGG [C25U G49A] stands 0.77; under CCGCCUAACACUGCCAAUGCCGGUGCCAAGCCCGGAUAAAAGUGGAGGGGGCGA [C25G G54A], 0.11.
For the variant CCGCCUAACACUGCCAAUGCCGGUGCCAAGCCCGGAUAAAAGUGGAGGGGGCGU [C25G G54U], the self-cleavage was determined as 0.25.
Under CCGCCUAACACUGCCAAUGCCGGUGCCAAGCCCGGAUAAAAGUGGAGGGGGCGC [C25G G54C] stands 0.07.
On to CCGCCUAACACUGCCAAUGCCGGUUCCAAGCGCGGAUAAAAGUGGAGGGGGCGG [C25U C32G], for which the self-cleavage amounted to 0.1.
As to CCGCCUAACACUGCCAAUGCCGGUUCCAAGCACGGAUAAAAGUGGAGGGGGCGG [C25U C32A], the self-cleavage was determined as 0.06.
As for CCGCCUAACACUGCCAAUGCCGGUUCCAAGCUCGGAUAAAAGUGGAGGGGGCGG [C25U C32U], the self-cleavage came out at 0.08.
